ANO1 activ = mouse TMEM16A channel activation, primary screen; HEK293 TMEM16A/YFP-H148Q/I152L, iodide quench fluorescence; active compounds read low; Q8BHY3; 340,000 compounds, 0.3% hits; B-score at 10 µM;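 active = fluorescence-ratio B-score plate-corrected deviation score at least 3 library SD below zero, with starting fluorescence score within 5 deviations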;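 note: channel opened by trigger with iodide after compound preincubation; score built on the fluorescence ratio of max minus min over baseline; more negative score means more quench and so TMEM16A activation or potentiation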
Target sequence (Q8BHY3 whole entry, looked up): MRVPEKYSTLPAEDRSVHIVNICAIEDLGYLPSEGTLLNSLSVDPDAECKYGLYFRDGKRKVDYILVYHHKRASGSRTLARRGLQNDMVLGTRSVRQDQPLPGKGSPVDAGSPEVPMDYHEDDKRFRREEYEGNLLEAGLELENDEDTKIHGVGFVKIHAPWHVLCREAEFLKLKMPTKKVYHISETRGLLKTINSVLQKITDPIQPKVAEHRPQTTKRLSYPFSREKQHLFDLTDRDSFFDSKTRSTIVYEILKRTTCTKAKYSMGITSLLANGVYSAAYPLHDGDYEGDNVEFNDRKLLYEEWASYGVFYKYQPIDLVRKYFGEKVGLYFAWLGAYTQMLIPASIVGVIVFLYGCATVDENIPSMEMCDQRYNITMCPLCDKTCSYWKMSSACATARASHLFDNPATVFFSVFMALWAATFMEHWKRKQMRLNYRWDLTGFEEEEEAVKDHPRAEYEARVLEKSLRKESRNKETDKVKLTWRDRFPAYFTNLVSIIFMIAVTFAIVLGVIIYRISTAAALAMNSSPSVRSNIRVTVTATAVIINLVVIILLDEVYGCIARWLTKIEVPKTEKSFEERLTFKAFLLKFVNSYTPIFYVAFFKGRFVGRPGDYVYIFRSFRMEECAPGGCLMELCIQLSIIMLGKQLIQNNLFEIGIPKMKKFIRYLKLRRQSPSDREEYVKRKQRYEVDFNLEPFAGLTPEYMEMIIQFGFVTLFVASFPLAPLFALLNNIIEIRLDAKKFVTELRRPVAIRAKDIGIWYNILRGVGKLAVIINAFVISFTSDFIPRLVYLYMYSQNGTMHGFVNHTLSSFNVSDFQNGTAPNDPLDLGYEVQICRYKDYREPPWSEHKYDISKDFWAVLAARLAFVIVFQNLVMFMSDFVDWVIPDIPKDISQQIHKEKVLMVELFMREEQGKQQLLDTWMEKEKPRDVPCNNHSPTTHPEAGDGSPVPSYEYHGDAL
CRFR2-BP antag = CRF-BP/CRF-R2 complex antagonism. inhibition, % at 11.8 µM. 350,000 compounds, 0.59% hits. HEK293 CRF-R2/CRF-BP, CRF-induced calcium fluorescence. AID 588475;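 active = inhibition of the ligand-induced calcium signal above about 50% at the single tested concentration, limit read from the data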
TMEM16A inh = mouse TMEM16A channel inhibition, primary screen | Q8BHY3 | HEK293 TMEM16A/YFP iodide influx fluorescence, ionomycin | normalized B-score (activity score, 25-100; higher = stronger inhibition) at 10 µM | 310,000 compounds, 1.2% hits | AID 588511;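 active = ratio plate-corrected score three or more library SD toward inhibition, starting fluorescence score within five deviations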;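 note: score derived from kinetic fluorescence span divided by baseline fluorescence per well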
TAAR1 antagonist = antagonists of human TAAR1 | CHO RD-HGA16 TAAR1, Fluo-8 calcium fluorescence, antagonist | 360,000 compounds, 1.5% hits | inhibition, % at 3 µM | AID 624466 | Q96RJ0;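 active = inhibition above a per-plate cutoff, the mean inhibition of test compounds on that plate plus 3 SD, cut at about 49% in these data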;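 note: 0% = DMSO plus EC80 beta-PEA response and 100% = DMSO alone without agonist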
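System: RD-HGA16 CHO cells with stable hTAAR1 and Gα16 | Probe or stimulus: EC80 β-phenethylamine stimulus | Dosing: 3 µM, single point | Times: Dye loading 75 min at 37 °C, then 30 min room temperature | Measured by: Fluo-8 calcium-sensitive fluorescence | Read-out basis: % inhibition of agonist calcium response | Replicates: n of 1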
CRFBP-R2 agonist = agonists of human CRF-binding protein/CRF-R2 receptor complex; HEK293 CRF-R2/CRF-BP, calcium dye fluorescence (FLIPR); percent of saturating CRF peptide response; activation, % at 13.2 µM; 350,000 compounds, 0.46% hits; AID 588473;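 active = activation of at least 50%, plus an integration ratio under a set limit after plate pattern correction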;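 note: plate controls were neutral control wells without compound for no effect and CRF at EC100 for full effect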
TAAR1 ag = human TAAR1 agonism | Q96RJ0 | CHO RD-HGA16 TAAR1, Fluo-8 calcium fluorescence; vehicle wells 0%, saturating PEA agonist 100% | activation, % at 3 µM | 360,000 compounds, 0.99% hits;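 active = activation above the mean activation of all test compounds in the run plus 3 SD, cut at about 38% in these data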
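System: CHO-derived RD-HGA16 cells with stable Gα16 and human TAAR1. Times: 17-24 h plating, Fluo-8 75 min 37 °C, 30 min RT. Measured by: calcium-sensitive Fluo-8 signal, excitation 470-495, emission 515-575 nm. Read-out basis: % activation relative to PEA EC100 response. Control set: DMSO and PEA EC100. Repeats: no replicates (n 1).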
TAAR1 ag confirm = human TAAR1 agonism, confirmed | CHO RD-HGA16 TAAR1, Fluo-8 calcium fluorescence; scaled: DMSO 0%, maximal phenethylamine 100% | activation, % at 3 µM | 2,400 compounds, 82% hits | shares compounds with TAAR1 ag;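 active = activation above a cutoff set at the run's mean compound activation plus 3 SD, cut at about 39% in these data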
Ga16 nonsel ag = counter-screen for TAAR1 agonists: nonselective agonists in parental cells; shares compounds with TAAR1 ag; CHO-Ga16 parental, Fluo-8 calcium fluorescence; normalized to maximal ATP response, DMSO zero; activation, % at 3 µM; 2,400 compounds, 50% hits;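 active = activation above the run cutoff, the mean activation over all tested wells plus 3 SD, cut at about 12% in these data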;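 note: 0% = DMSO wells and 100% = maximal ATP response on the peak over basal ratio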
TAAR1 desens = TAAR1 response desensitization, agonist counter-screen; CHO RD-HGA16 hTAAR1, Fluo-8 calcium, beta-PEA response inhibition; inhibition, % at 3 µM; shares compounds with TAAR1 ag; 2,400 compounds, 46% hits;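 active = inhibition above the run cutoff, the mean inhibition of all test compounds plus 3 SD, cut at about 49% in these data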;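 note: beta-PEA stimulus applied at its EC80; loss of beta-PEA calcium signal after compound pretreatment read as receptor desensitization; 0% = DMSO with beta-PEA at EC80 and 100% = DMSO alone without agonist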
Ga16 antag count = nonselective Ga16 antagonist in TAAR1 agonist counter-screen; shares compounds with TAAR1 ag; CHO-Ga16 ATP-induced calcium, Fluo-8 fluorescence; inhibition, % at 3 µM; 2,400 compounds, 39% hits; AID 651952;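 active = inhibition above the plate's mean compound inhibition plus 3 SD, computed per plate, cut at about 22% in these data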;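 note: 0% = EC80 ATP with DMSO and 100% = DMSO wells without ATP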
* hit, by the source's call; i = inactive; · = no result given. Hits are enriched below; roughly 3.9% of the tested compounds scored in any of these assays.

SMILES | ANO1 activ | CRFR2-BP antag | TMEM16A inh | TAAR1 antagonist | CRFBP-R2 agonist | TAAR1 ag | TAAR1 ag confirm | Ga16 nonsel ag | TAAR1 desens | Ga16 antag count
Cc1cc(=O)[nH]c(SCC(=O)N2CCCC2)n1 | i | 5.2 | · | -11.2 | -1.5 | 2.2 | · | · | · | ·
O=c1[nH]cccc1-c1nc2ccccc2[nH]1 | i | 7.2 | i | 2.3 | 3.3 | 5.8 | · | · | · | ·
Cc1cn(CC(=O)c2ccccc2)c2ccccc12 | i | 1.8 | i | 6.7 | -0.2 | 1.1 | · | · | · | ·
Cc1ccccc1-n1c(=O)cc(N2CCc3ccccc3C2)[nH]c1=O | i | -1.1 | i | 54.1* | 5.1 | 92.0* | 96.7* | 3.2 | 79.5* | 7.2
COCCNC(=O)CSCc1cc(C)cc(C)c1 | i | -3.8 | i | 2.7 | -0.5 | 5.1 | · | · | · | ·
CCCCCNCC(=O)Nc1cccc(C(=O)Nc2cccc(C(F)(F)F)c2)c1 | i | -13.4 | i | 49.7* | 3.4 | 72.3* | 75.8* | 46.5* | 56.3* | 45.9*
Cc1cc2c(cc1C)-n1nnnc1C(N(C)CCc1ccccc1)C(=O)N2 (stereo unspecified) | · | · | · | 18.3 | · | 54.3* | 65.1* | 5.9 | 35.6 | 10.5
Cc1ccsc1/C=N\Nc1cn[nH]c(=O)c1Cl | i | 16.1 | i | 54.0* | -1.7 | 73.5* | 87.4* | -0.2 | 77.4* | 1.9
COc1cccc(/C=N/Nc2snc(SC)c2C#N)c1O | i | 39.5 | 100* | 60.1* | 69.3* | 75.1* | 69.3* | 52.3* | 82.5* | 43.7*
O=C1CC2(CCN(C(=O)C3CC(=O)N(c4ccc(F)cc4)C3)CC2)Oc2ccccc21 (stereo unspecified) | i | 9.1 | i | 1.0 | -0.6 | 0.7 | · | · | · | ·
O=C(Nc1ccc(Br)cc1)N1CCc2ccccc2C1 | i | -9.0 | i | 14.6 | 1.3 | 16.2 | · | · | · | ·
O=C(CCN1CCCC1Cc1ccccc1)c1ccc2c(c1)OCCO2 (stereo unspecified) | i | 12.2 | i | 73.4* | 1.1 | 87.0* | 101.1* | 2.9 | 84.8* | 8.4
Cn1nnc(NC(=S)NC(=O)c2cc(Cl)ccc2Cl)n1 | i | -10.7 | i | -16.4 | 2.0 | -0.7 | · | · | · | ·
COc1ccc(NC(=O)c2ccc(-c3ccc([N+](=O)[O-])cc3)o2)cc1 | i | 15.1 | i | 8.5 | -1.4 | 0.8 | · | · | · | ·
O=C(CCN1CCC(c2ccccc2)C1)c1ccc2c(c1)OCCO2 (stereo unspecified) | i | -9.8 | i | 82.8* | 0.8 | 82.5* | 80.1* | 5.7 | 86.1* | 10.9
O=C(CSc1ccc(Cl)cc1)Nc1ccc(NC(=O)c2ccco2)cc1 | i | 26.4 | i | 3.9 | -0.2 | 1.5 | · | · | · | ·
CCOc1ccc(-c2c(C(=O)N/N=C/c3cccc(Br)c3)nnn2-c2nonc2N)cc1 | i | 2.4 | i | -30.7 | 9.1 | 6.2 | · | · | · | ·
O=C(CCCC(=O)c1ccccc1)NCCc1ccccc1 | i | -2.4 | i | 74.9* | -1.7 | 46.7* | 50.0* | 14.9* | 89.5* | 14.2
COc1cc(-c2nc3ccccn3c2N)ccc1O | i | -3.1 | i | 2.7 | -1.0 | 1.3 | · | · | · | ·
Cc1cc(C)n2nc(CC(=O)NNC(=O)COc3ccccc3)nc2n1 | i | -0.4 | i | -7.0 | -0.9 | 2.4 | · | · | · | ·
O=C(NCCc1ccccc1)C(=O)NCC1OCCN1S(=O)(=O)c1cc(F)ccc1F (stereo unspecified) | i | 0.8 | i | 42.7 | 0.9 | 51.7* | 69.0* | 10.6 | 57.6* | 33.8*
COc1ccc2[nH]c(=O)c(CN(CCc3ccccc3)Cc3nnnn3CC3CCCO3)cc2c1 (stereo unspecified) | i | -4.9 | i | 72.4* | 7.6 | 84.5* | 87.9* | 7.7 | 81.3* | 24.9*
CN(C(=O)CSc1ncnc2sccc12)c1c(N)n(Cc2ccccc2)c(=O)[nH]c1=O | i | 8.2 | i | 10.9 | 1.2 | 2.0 | · | · | · | ·
COc1ccccc1CCNC(=O)C(=O)NCC1OCCN1S(=O)(=O)c1cccs1 (stereo unspecified) | i | 9.4 | i | -4.5 | 0.7 | 71.6* | 73.9* | 0.8 | 36.1 | 15.6
COc1ccc(S(=O)(=O)N2CCCCCC2)cc1C(=O)N(C)Cc1ccc(F)cc1 | i | -6.4 | i | -17.2 | -0.5 | 0.5 | · | · | · | ·
SMILES | ANO1 activ | CRFR2-BP antag | TMEM16A inh | TAAR1 antagonist | CRFBP-R2 agonist | TAAR1 ag | TAAR1 ag confirm | Ga16 nonsel ag | TAAR1 desens | Ga16 antag count
CN(CCc1ccccc1)Cc1nc(-c2cnccn2)no1 | i | -6.4 | i | -10.6 | -1.8 | 52.5* | 33.8 | 1.0 | 13.3 | 10.5
NC(=O)C1CC(=O)N(c2ccc(OCc3c(Cl)cccc3Cl)cc2)C1 (stereo unspecified) | i | 4.8 | i | -4.5 | -2.0 | 44.3* | 24.4 | 15.0* | 14.6 | 20.1
Clc1ccc(CSc2ncnc3c2ncn3C2CCCCO2)cc1 (stereo unspecified) | i | 16.0 | · | 36.8 | -4.7 | 63.6* | 14.7 | 11.0 | 9.6 | 13.7
Cc1ccccc1-c1cc(C(=O)NCc2ccc3c(c2)OCO3)n(CC2CC(c3cccnc3)=NO2)n1 (stereo unspecified) | i | 7.0 | · | 45.7 | 0.5 | 11.3 | · | · | · | ·
CCCOC(=O)Cn1c(=O)c2cc3c(=O)n(CC(=O)OCCC)c(=O)c3cc2c1=O | i | -2.9 | · | 11.6 | -6.1 | 52.8* | 5.7 | 2.9 | -4.8 | 6.0
Cc1nc(N)nc(N/N=C/c2ccccc2)n1 | i | -6.1 | i | -3.3 | 1.6 | 3.0 | · | · | · | ·
COc1ccc2cc(CN(CCc3ccccc3)Cc3nnnn3CC3CCCO3)c(=O)[nH]c2c1 (stereo unspecified) | i | -67.9 | i | 56.9* | 15.0 | 92.3* | 77.6* | 4.9 | 75.1* | 17.1
Cc1ccc2c(COC(=O)CC3Sc4ccccc4NC3=O)cc(=O)oc2c1C (stereo unspecified) | i | -29.5 | i | 3.4 | 0.7 | -0.5 | · | · | · | ·
CCOC(=O)CC1C(=O)NCCN1C(=O)c1ccc(Cl)cc1Cl (stereo unspecified) | i | 9.8 | i | -2.3 | -0.6 | 73.2* | 3.0 | -0.7 | -2.9 | 11.0
CN(C)c1ccc(C(=O)OCC(=O)Nc2ccc(N3CCOCC3)cc2)cc1 | i | -4.5 | i | -6.5 | -1.2 | 51.4* | 2.4 | 9.8 | 7.7 | 1.1
